Reference: ChEMBL document CHEMBL1150804, “Nonnucleoside inhibitor of measles virus RNA-dependent RNA polymerase complex activity” (Antimicrob Agents Chemother, 2007)
Active and inactive are the calls of the source. No cut-off for these calls is given here.

Tests used:
Measles morbillivirus [1] = assay: Antiviral activity against measles virus Edm in Vero cells expressing human SLAM assessed as reduction of virus yield; assay type: functional, organism-based
[2] = Cytotoxicity against african green monkey Vero cells expressing human SLAM by Promega assay; assay type: cell-based; details: chlorocebus sabaeus
Summary of the method: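 LDH-release assay: 12,000 cells/well exposed 24 h at 37°C to twofold compound dilutions (top 150 μM, or 300 μM for one compound), four replicates. Formazan read at 490 nm; % viability = 100 − [(experimental − background)/(maximum − background) × 100]; four experiments.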

Measles morbillivirus [3] = assay: Antiviral activity against measles virus assessed as inhibition of viral H and F protein-mediated cell-cell fusion at 150 uM; assay type: functional, organism-based
Summary of the method: (§1)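 Cells (6 × 10^5/well) transfected with 4 μg each of MV H and F plasmids; at 4 h moved into wells with twofold compound dilutions (top 150 μM). Fusion scored microscopically, photographed at 24 h; at 48 h syncytium-linked cytotoxicity measured by LDH-release assay, % vs DMSO; four replicates.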

Measles morbillivirus [4] = assay: Antiviral activity against measles virus assessed as inhibition of viral H and F protein-mediated cell-cell fusion; assay type: functional, organism-based; summary of the method: as §1
Measles morbillivirus [5] = assay: Antiviral activity against measles virus assessed as inhibition of virus mediated cytopathogenicity at 15 uMby syncytium formation assay; assay type: functional, organism-based; details: 15 uM
Measles morbillivirus [6] = assay: Antiviral activity against measles virus assessed as inhibition of viral H and F protein-mediated cell-cell fusion at 15 uM; assay type: functional, organism-based; summary of the method: as §1
Measles morbillivirus [7] = assay: Antiviral activity against measles virus genotype D9 assessed as reduction of virus yield; assay type: functional, organism-based
Summary of the method: (§2)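 Clinical MV isolates (grown on Vero-SLAM) infected at MOI 0.1 PFU/cell into 4 × 10^5 cells with threefold compound dilutions (top 37.5 μM) or DMSO at 37°C. At 36 h, cell-associated virus titered by TCID50; EC50 at 50% of DMSO yield; two experiments.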

[8] = tested on: Measles virus genotype D7; assay: Antiviral activity against measles virus genotype D7 assessed as reduction of virus yield; assay type: functional, organism-based; details: Measles morbillivirus; summary of the method: as §2
[9] = tested on: Measles virus genotype D6; assay: Antiviral activity against measles virus genotype D6 assessed as reduction of virus yield; assay type: functional, organism-based; details: Measles morbillivirus; summary of the method: as §2
Measles morbillivirus [10] = assay: Antiviral activity against measles virus genotype C assessed as reduction of virus yield; assay type: functional, organism-based; summary of the method: as §2
Measles morbillivirus [11] = assay: Antiviral activity against measles virus genotype B3-2 assessed as reduction of virus yield; assay type: functional, organism-based; summary of the method: as §2
[12] = Cytotoxicity against african green monkey Vero cells expressing human SLAM assessed as reduction in viable cells after 30 hrs by trypan blue exclusion assay; assay type: cell-based; details: chlorocebus sabaeus
Summary of the method: (§3)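 Trypan blue exclusion: 2 × 10^5 cells/well with fivefold compound dilutions (top 500 μM), 37°C for 30 h, three replicates per concentration. Detached cells stained with trypan blue 15 min at room temperature; live cells counted on a hemacytometer; expressed vs DMSO controls; three experiments.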

Vero = assay: Cytotoxicity against african green monkey Vero cells expressing human SLAM assessed as reduction in viable cells at 500 uM after 30 hrs by trypan blue exclusion assay; assay type: cell-based; details: chlorocebus sabaeus; summary of the method: as §3
Measles morbillivirus [13] = assay: Antiviral activity against measles virus Alaska assessed as reduction of virus yield in presence of 10 mg/ml BSA; assay type: functional, organism-based
Summary of the method: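 Specificity test with MV-Alaska: 4 × 10^5 cells infected in serum-free medium at MOI 0.1 or 0.5 PFU/cell with fourfold dilutions (top 12.5 μM), with or without BSA at 10 mg/ml final.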

Morbillivirus canis = assay: Antiviral activity against Canine distemper virus assessed as reduction of virus yield; assay type: functional, organism-based
Summary of the method: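 Virus-yield dose-response: 4 × 10^5 cells/well infected at MOI 0.1 PFU/cell (CDV stocks grown on Vero-dogSLAM) with twofold compound dilutions (top 75 μM) or DMSO; kept at 37°C with compound. At 36 h, cell-associated virus titered by TCID50 (Spearman-Karber); titers normalized to DMSO; EC50 taken at 50% of DMSO yield; two experiments.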

[14] = tested on: Human parainfluenza virus 2; assay: Antiviral activity against human parainfluenza virus 2 assessed as reduction of virus yield at 75 uM; assay type: functional, organism-based; details: Human orthorubulavirus 2
Measles morbillivirus [15] = assay: Antiviral activity against measles virus Edm in Vero cells expressing human SLAM assessed as reduction of virus yield preincubated in culture medium for 24 hrs; assay type: functional, organism-based
Measles morbillivirus [16] = assay: Antiviral activity against measles virus genotype G2 assessed as reduction of virus yield; assay type: functional, organism-based; summary of the method: as §2
Measles morbillivirus [17] = assay: Antiviral activity against measles virus genotype G3 assessed as reduction of virus yield; assay type: functional, organism-based; summary of the method: as §2
Measles morbillivirus [18] = assay: Antiviral activity against measles virus genotype H2 assessed as reduction of virus yield; assay type: functional, organism-based; summary of the method: as §2
Measles virus genotype A = assay: Antiviral activity against measles virus genotype A assessed as reduction of virus yield; assay type: functional, organism-based; details: Measles morbillivirus; summary of the method: as §2
BSR T7/5 [19] = assay: Inhibition of measles virus RNA-dependent RNA polymerase complex activity in BSR T7/5 cells assessed as CAT promoter expression by minireplicon assay; assay type: cell-based; details: Measles morbillivirus
Summary of the method: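 BSR T7/5 cells (5 × 10^5) transfected with MV L (0.24 μg), N (0.94 μg), P (0.29 μg) plasmids plus 2 μg CAT minigenome; controls lacked L. At 2 h, threefold compound dilutions (top 30 μM) or DMSO added.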

Measles morbillivirus [20] = assay: Antiviral activity against measles virus assessed as reduction of virus yield at 15 uM administered 12 hrs postinfection; assay type: functional; parameters: scale not given: the % may be the effect or the level left
Summary of the method: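 One-step time-of-addition: 3 × 10^5 cells infected with MV at MOI 1.0 PFU/cell; compound (15 μM final) added at set times postinfection; DMSO controls. At 20 h postinfection, cell-associated virus harvested and titered by TCID50; two experiments.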

BSR T7/5 [21] = assay: Inhibition of Nipah virus RNA-dependent RNA polymerase complex activity in BSR T7/5 cells assessed as CAT promoter expression by minireplicon assay; assay type: cell-based; details: Henipavirus nipahense
Summary of the method: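 BSR T7/5 cells (T7 polymerase-expressing) transfected with plasmids for Nipah L (0.4 μg), N (1.25 μg), P (0.8 μg) plus 3.5 μg Nipah CAT minigenome reporter; controls lacked L plasmid. Compound added 2 h posttransfection in threefold dilutions (highest 30 μM), DMSO controls.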

Escherichia phage T7 = assay: Inhibition of Enterobacteria phage T7 polymerase assessed as F protein synthesis by in vitro transcription/translation assay
Summary of the method: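 Cell-free rabbit reticulocyte lysate with 0.5 μg T7-promoter MV F plasmid, 20 μCi [35S]methionine and 50 μM compound or DMSO, 30°C for 90 min. Products separated on 12% SDS gels and autoradiographed. Control: plasmid with F gene reversed relative to the T7 promoter.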

[22] = Selectivity index, ratio of CC50 for african green monkey Vero cells by Promega assay to IC50 for measles virus Edm; assay type: functional
[23] = Selectivity index, ratio of CC50 for african green monkey Vero cells by trypan blue exclusion assay to IC50 for measles virus Edm; assay type: functional

For Cn1nc(C(F)(F)F)cc1C(=O)Nc1ccc(S(=O)(=O)N2CCCC2)cc1, the EC50 (Measles morbillivirus [1]) was 240 nM, the CC50 [2] was over 300000 nM and the Activity (Measles morbillivirus [3]) was “inactive”. The Activity (Measles morbillivirus [4]) was “Active”, the Activity (Measles morbillivirus [5]) was “Active” and the Activity (Measles morbillivirus [6]) was “inactive”. It also gave an EC50 (Measles morbillivirus [7]) of 90 nM, an EC50 [8] of 80 nM and an EC50 [9] of 100 nM. For the same molecule, the EC50 (Measles morbillivirus [10]) was 110 nM, the EC50 (Measles morbillivirus [11]) was 140 nM and the CC50 at 30 h [12] was over 500000 nM. The Activity (Vero) was 20%, the Activity (Measles morbillivirus [13]) was “Active” and the EC50 (Morbillivirus canis) was 28000 nM. For the same molecule, the EC50 [14] was over 75000 nM, the Activity (Measles morbillivirus [15]) was “Active” and the EC50 (Measles morbillivirus [16]) was 50 nM. For the same molecule, the EC50 (Measles morbillivirus [17]) was 110 nM, the EC50 (Measles morbillivirus [18]) was 35 nM and the EC50 (Measles virus genotype A) was 240 nM. The Activity (BSR T7/5 [19]) was “Active”, the Activity (Measles morbillivirus [20]) was 99.9% and the Activity (BSR T7/5 [21]) was “inactive”. The Activity (Escherichia phage T7) was “inactive”.
With Cc1ccc2nsnc2c1S(=O)(=O)Nc1ccc(Cl)cc1 the EC50 (Measles morbillivirus [1]) was 2000 nM, the CC50 [2] was 100000 nM and the “Ratio CC50/EC50” value [22] was 50.
Cc1ccc2[nH]c(=O)c(CNS(=O)(=O)c3ccccc3)c(-c3ccccc3)c2c1 showed an EC50 (Measles morbillivirus [1]) of 15700 nM, a CC50 [2] of over 150000 nM and a CC50 at 30 h [12] of 71000 nM. The “Ratio CC50/EC50” value [22] was over 10 and the “Ratio CC50/EC50” value [23] was 4.5.
For O=C(NC(=O)N(c1ccc(Cl)cc1)S(=O)(=O)c1ccccc1)Nc1ccccc1Cl, the EC50 (Measles morbillivirus [1]) was 2800 nM, the CC50 [2] was 121000 nM and the “Ratio CC50/EC50” value [22] was 43.2.
